Blank lines part the entries; values can stand above or below the compound they belong to. Activity calls are given as the source filed them. The calls are words filed in the database; no cut-off is given here.
Assays:
[1] = target: Protein-arginine deiminase type-4 (Homo sapiens, UniProt Q9UM07); assay: Irreversible inhibition of PAD4 assessed as hydrolysis of benzoyl-L-arginine ethyl ester preincubated for 15 mins measured after 15 mins by fluorometric analysis
[2] = tested on: HL-60; assay: Potentiation of doxorubicin-induced cytotoxicity against human HL60 cells assessed as reduction in cell viability at 0.1 to 1 uM after 24 hrs by MTT assay relative to control; assay type: functional
How it was run: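 HL60 cells (RPMI 1640, 10% FBS, 37 °C, 5% CO2) were exposed for 24 h to doxorubicin alone or together with inhibitor at fixed levels. Viability was read by MTT assay as percent of control absorbance, run in triplicate. Doxorubicin EC50 came from dose-response fits. Interaction was scored by the additive model: observed/expected ratio <0.8 synergistic, 0.8–1.2 additive.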

[3] = tested on: HL-60; assay: Cytotoxicity against human HL60 cells assessed as reduction in cell viability after 24 hrs by MTT assay relative to control; assay type: functional, cell-based; conditions: HL-60, 24 h
How it was run: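 HL60 cells grown in RPMI 1640 with 10% FBS and 1% penicillin-streptomycin at 37 °C, 5% CO2, used at 1 × 10^6 cells/mL. Compounds were added at 100 nM to 100 μM final and incubated 24 h. Viability was read by MTT-type assay as percent of control absorbance, with 1% Triton X-100 as the 100% kill control. Triplicates; EC50 from dose-response fit where possible.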

[4] = target: T1, Protein-arginine deiminase type-3 (Homo sapiens, UniProt Q9ULW8); assay: Irreversible inhibition of PAD3 assessed as hydrolysis of benzoyl-L-arginine ethyl ester preincubated for 15 mins measured after 15 mins by fluorometric analysis
T1 sequence (Q9ULW8 whole entry): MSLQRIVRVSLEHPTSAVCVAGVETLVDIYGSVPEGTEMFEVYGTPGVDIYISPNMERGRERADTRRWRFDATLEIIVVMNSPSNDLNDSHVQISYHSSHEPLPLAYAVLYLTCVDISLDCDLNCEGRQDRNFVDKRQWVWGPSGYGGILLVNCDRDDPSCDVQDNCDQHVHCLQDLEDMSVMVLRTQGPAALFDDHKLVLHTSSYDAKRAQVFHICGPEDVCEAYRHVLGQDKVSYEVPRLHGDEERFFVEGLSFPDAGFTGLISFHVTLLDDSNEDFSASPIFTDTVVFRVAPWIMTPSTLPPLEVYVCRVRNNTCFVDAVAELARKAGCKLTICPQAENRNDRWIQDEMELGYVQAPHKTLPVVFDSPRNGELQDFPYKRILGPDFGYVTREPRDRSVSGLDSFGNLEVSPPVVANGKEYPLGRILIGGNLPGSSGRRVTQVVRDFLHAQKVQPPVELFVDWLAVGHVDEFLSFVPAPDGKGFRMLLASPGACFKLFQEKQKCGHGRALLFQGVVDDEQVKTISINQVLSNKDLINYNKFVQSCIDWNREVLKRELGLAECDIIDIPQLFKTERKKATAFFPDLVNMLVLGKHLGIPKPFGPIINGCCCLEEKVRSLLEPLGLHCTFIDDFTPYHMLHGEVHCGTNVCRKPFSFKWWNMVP

[5] = target: T2, Protein-arginine deiminase type-1 (Homo sapiens, UniProt Q9ULC6); assay: Irreversible inhibition of PAD1 assessed as hydrolysis of benzoyl-L-arginine ethyl ester preincubated for 15 mins measured after 15 mins by fluorometric analysis
T2 sequence (Q9ULC6 whole entry): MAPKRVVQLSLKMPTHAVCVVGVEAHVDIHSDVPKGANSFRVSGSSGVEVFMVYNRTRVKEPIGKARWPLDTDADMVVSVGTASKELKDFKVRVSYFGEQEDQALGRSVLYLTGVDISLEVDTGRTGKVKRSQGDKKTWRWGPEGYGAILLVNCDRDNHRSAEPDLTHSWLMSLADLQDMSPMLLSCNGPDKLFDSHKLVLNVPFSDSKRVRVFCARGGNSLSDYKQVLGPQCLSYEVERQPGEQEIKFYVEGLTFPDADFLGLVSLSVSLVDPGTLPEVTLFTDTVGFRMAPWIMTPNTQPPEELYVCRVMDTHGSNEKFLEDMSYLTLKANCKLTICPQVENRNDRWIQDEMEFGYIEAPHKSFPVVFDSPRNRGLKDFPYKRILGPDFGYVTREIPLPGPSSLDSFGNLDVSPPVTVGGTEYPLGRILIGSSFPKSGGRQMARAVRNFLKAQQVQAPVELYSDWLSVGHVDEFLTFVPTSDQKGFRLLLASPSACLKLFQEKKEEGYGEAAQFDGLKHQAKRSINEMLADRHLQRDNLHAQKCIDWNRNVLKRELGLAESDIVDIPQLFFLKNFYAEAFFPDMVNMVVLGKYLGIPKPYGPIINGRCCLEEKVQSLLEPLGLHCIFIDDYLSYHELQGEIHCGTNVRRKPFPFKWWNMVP

[6] = tested on: TK6; assay: Induction of apoptosis in human TK6 cells assessed as viable cells at 50 ug/ml after 4 hrs by annexin V/propidium iodide staining method relative to control; assay type: functional; conditions: TK6, 4 h, read-out: Activity
How it was run: (§1)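 TK6 human lymphoblastoid cells kept in exponential suspension culture in RPMI 1640 with 10% heat-inactivated calf serum, penicillin/streptomycin and 2 mmol/L L-glutamine at 37 °C, 5% CO2. Serum was cut to 1% 12 h before dosing at 50 μg/ml for the stated times. Cells were stained with Annexin V/propidium iodide and analysed as quadrant scatterplots.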

[7] = tested on: TK6; assay: Induction of apoptosis in human TK6 cells assessed as necrotic cells at 50 ug/ml after 8 hrs by annexin V/propidium iodide staining method relative to control relative to control; assay type: functional; how it was run: as §1
[8] = tested on: TK6; assay: Induction of apoptosis in human TK6 cells assessed as early apoptotic cells at 50 ug/ml after 2 hrs by annexin V/propidium iodide staining method relative to control; assay type: functional; how it was run: as §1
[9] = tested on: TK6; assay: Induction of apoptosis in human TK6 cells assessed as necrotic cells at 50 ug/ml after 4 hrs by annexin V/propidium iodide staining method relative to control; assay type: functional; how it was run: as §1
[10] = tested on: TK6; assay: Induction of apoptosis in human TK6 cells assessed as late apoptotic cells at 50 ug/ml after 2 hrs by annexin V/propidium iodide staining method relative to control; assay type: functional; how it was run: as §1
[11] = tested on: TK6; assay: Induction of apoptosis in human TK6 cells assessed as necrotic cells at 50 ug/ml after 2 hrs by annexin V/propidium iodide staining method relative to control; assay type: functional; how it was run: as §1
[12] = tested on: TK6; assay: Induction of apoptosis in human TK6 cells assessed as early apoptotic cells at 50 ug/ml after 4 hrs by annexin V/propidium iodide staining method relative to control; assay type: functional
[13] = tested on: TK6; assay: Induction of apoptosis in human TK6 cells assessed as late apoptotic cells at 50 ug/ml after 4 hrs by annexin V/propidium iodide staining method relative to control; assay type: functional; how it was run: as §1
[14] = tested on: TK6; assay: Induction of apoptosis in human TK6 cells assessed as viable cells at 50 ug/ml after 2 hrs by annexin V/propidium iodide staining method relative to control; assay type: functional; conditions: TK6, 2 h, read-out: Activity; how it was run: as §1
[15] = tested on: TK6; assay: Induction of apoptosis in human TK6 cells assessed as induction of PARP cleavage at 50 ug/ml measured up to 8 hrs by Western blotting; assay type: functional, cell-based
How it was run: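 TK6 cells were moved to 1% heat-inactivated calf serum RPMI 1640 12 h beforehand, then exposed to 50 μg/ml for time courses. PARP cleavage was detected by western blot with anti-PARP antibody, using GAPDH as loading control.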

[16] = tested on: TK6; assay: Induction of apoptosis in human TK6 cells assessed as early apoptotic cells at 50 ug/ml after 8 hrs by annexin V/propidium iodide staining method relative to control; assay type: functional; how it was run: as §1
[17] = tested on: TK6; assay: Induction of apoptosis in human TK6 cells assessed as viable cells at 50 ug/ml after 8 hrs by annexin V/propidium iodide staining method relative to control; assay type: functional; conditions: TK6, 8 h, read-out: Activity; how it was run: as §1
[18] = tested on: TK6; assay: Induction of apoptosis in human TK6 cells assessed as late apoptotic cells at 50 ug/ml after 8 hrs by annexin V/propidium iodide staining method relative to control; assay type: functional; how it was run: as §1
[19] = tested on: HL-60; assay: Induction of human HL60 cell differentiation assessed as increase in PAD4 expression level at 1 uM after 12 hrs by Western blotting; assay type: functional, cell-based
[20] = tested on: HL-60; assay: Induction of human HL60 cell differentiation assessed as increase in PAD4 expression level after 24 hrs by Western blotting; assay type: functional, cell-based
[21] = target: Protein-arginine deiminase type-2 (Homo sapiens, UniProt Q9Y2J8); assay: Irreversible inhibition of PAD2 assessed as hydrolysis of benzoyl-L-arginine ethyl ester preincubated for 15 mins measured after 15 mins by fluorometric analysis
[22] = tested on: HL-60; assay: Induction of human HL60 cell differentiation assessed as increase in PAD4 expression level at 10 uM after 6 hrs by Western blotting; assay type: functional, cell-based
[23] = tested on: HL-60; assay: Induction of human HL60 cell differentiation assessed as increase in PAD4 expression level at 1 uM after 24 hrs by Western blotting; assay type: functional, cell-based
[24] = tested on: HL-60; assay: Induction of human HL60 cell differentiation assessed as increase in PAD4 expression level at 1 to 10 uM by Western blotting; assay type: functional, cell-based; conditions: TDE = time-dependent effect

Sequence of Protein-arginine deiminase type-4 (Q9UM07 whole entry): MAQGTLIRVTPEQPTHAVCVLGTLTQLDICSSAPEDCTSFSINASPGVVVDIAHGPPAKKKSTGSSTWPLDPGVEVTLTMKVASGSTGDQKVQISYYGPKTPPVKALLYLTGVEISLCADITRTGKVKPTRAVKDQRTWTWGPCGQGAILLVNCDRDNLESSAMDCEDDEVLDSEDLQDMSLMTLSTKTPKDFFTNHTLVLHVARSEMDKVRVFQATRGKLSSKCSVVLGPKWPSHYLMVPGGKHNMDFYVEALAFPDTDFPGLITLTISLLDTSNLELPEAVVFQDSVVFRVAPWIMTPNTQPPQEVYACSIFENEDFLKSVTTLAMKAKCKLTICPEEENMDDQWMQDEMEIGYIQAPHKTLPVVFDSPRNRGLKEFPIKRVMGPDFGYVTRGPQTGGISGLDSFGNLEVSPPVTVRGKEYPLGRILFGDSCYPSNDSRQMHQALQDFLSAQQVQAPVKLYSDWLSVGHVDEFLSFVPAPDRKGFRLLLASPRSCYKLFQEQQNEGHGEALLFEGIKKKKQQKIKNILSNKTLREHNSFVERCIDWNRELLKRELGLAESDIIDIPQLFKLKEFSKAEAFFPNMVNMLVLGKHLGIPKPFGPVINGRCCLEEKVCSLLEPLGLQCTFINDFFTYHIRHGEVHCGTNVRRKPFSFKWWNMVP
Sequence of Protein-arginine deiminase type-2 (Q9Y2J8 whole entry): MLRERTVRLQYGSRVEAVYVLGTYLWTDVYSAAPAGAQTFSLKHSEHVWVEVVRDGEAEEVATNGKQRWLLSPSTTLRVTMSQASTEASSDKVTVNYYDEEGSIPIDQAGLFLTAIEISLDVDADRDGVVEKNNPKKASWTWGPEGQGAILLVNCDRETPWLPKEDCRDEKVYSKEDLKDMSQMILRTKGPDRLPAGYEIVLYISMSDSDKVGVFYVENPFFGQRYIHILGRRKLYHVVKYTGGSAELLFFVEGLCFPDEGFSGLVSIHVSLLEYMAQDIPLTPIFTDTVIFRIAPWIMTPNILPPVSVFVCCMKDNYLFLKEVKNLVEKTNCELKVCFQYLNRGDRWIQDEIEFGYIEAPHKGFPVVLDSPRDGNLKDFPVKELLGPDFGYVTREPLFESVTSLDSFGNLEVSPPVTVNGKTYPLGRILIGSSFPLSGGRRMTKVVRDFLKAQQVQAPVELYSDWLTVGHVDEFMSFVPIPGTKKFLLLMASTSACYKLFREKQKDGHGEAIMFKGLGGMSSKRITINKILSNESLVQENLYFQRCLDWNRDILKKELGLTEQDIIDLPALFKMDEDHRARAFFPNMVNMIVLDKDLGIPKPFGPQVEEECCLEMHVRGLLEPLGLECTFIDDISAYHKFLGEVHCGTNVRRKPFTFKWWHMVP

Compound: COc1cccc2c1C(=O)c1c(O)c3c(c(O)c1C2=O)C[C@@](O)(C(=O)CO)C[C@@H]3O[C@H]1C[C@H](N)[C@H](O)[C@H](C)O1 [DOXORUBICIN]
fold change (FC) [2]: 6
EC50 [3]: 2.5 µM

Compound: N=C(CF)Nc1ccccc1
IC50 [1]: > 500 µM

Compound: CCCNC(=N)CF
IC50 [1]: > 1000 µM

Compound: N=C(CF)NCCC[C@H](NC(=O)c1ccccc1)C(N)=O
IC50 [4]: 367 µM
Ki [4]: 293 µM
IC50 [5]: 29 µM
Ki [5]: 110 µM

Compound: N=C(CCl)NCCC[C@H](NC(=O)c1ccccc1)C(N)=O.O=C(O)C(F)(F)F
viability at 50 µg/mL [6]: 78.8%
Activity [7]: 0.8%
Activity [8]: 7.5%
Activity [9]: 0.4%
Activity [10]: 6.8%
Activity [11]: 0.1%
Activity [12]: 11.9%
Activity [13]: 8.9%
viability at 50 µg/mL [14]: 85.6%
Activity [15]: Active
Activity [16]: 20.4%
viability at 50 µg/mL [17]: 46.2%
Activity [18]: 32.6%

Compound: N=C(CCl)NCCC[C@H](NC(=O)c1ccccc1C(=O)O)C(N)=O
Activity [19]: Active
Activity [20]: Dose-dependent effect
Activity [22]: Active
Activity [23]: Active
Activity [24]: tde

Compound: N=C(CF)NCc1ccccc1
IC50 [1]: > 1000 µM

Compound: N=C(N)CF
IC50 [1]: > 10000 µM

Now from value to compound, other results behind:

IC50 [1]: > 1000 µM
Compound: N=C(CF)NCc1ccc(C[C@H](NC(=O)c2ccccc2)C(N)=O)cc1

IC50 [1]: 500 µM
Compound: N=C(CF)NCCC[C@H](NS(=O)(=O)c1ccccc1)C(N)=O

IC50 [1]: 310 µM
Compound: N=C(CF)Nc1cccc(C[C@H](NC(=O)c2ccccc2)C(N)=O)c1

IC50 [1]: > 1000 µM
Compound: N=C(CF)NCCCCNS(=O)(=O)c1ccccc1

IC50 [1]: > 1000 µM
Compound: N=C(CF)NCCCCNC(=O)c1ccccc1

IC50 [1]: 230 µM
Compound: N=C(CF)NCCC[C@H](NC(=O)c1c[nH]cn1)C(N)=O

IC50 [1]: 2100 µM
Compound: N=C(CF)Nc1cccc([C@H](NC(=O)c2ccccc2)C(N)=O)c1

IC50 [21]: ≥ 50 µM
Compound: N=C(CF)NCCC[C@H](NC(=O)c1ccccc1C(=O)O)C(N)=O.O=C(O)C(F)(F)F
Activity [19]: Active
viability at 50 µg/mL [6]: 74.9%
Activity [7]: 0.3%
Activity [8]: 8.3%
Activity [9]: 0.3%
Activity [10]: 3.3%
Activity [11]: 0.3%
Activity [20]: Dose-dependent effect
Activity [13]: 4.8%
Activity [22]: Active
Activity [23]: Active
viability at 50 µg/mL [14]: 88%
Activity [15]: Active
Activity [16]: 27.7%
viability at 50 µg/mL [17]: 60.1%
Activity [24]: tde
Activity [18]: 11.9%

IC50 [1]: 310 µM
Compound: N=C(CF)Nc1ccc(C[C@H](NC(=O)c2ccccc2)C(N)=O)cc1

From ChEMBL document CHEMBL1909620, “The development of N-α-(2-carboxyl)benzoyl-N(5)-(2-fluoro-1-iminoethyl)-l-ornithine amide (o-F-amidine) and N-α-(2-carboxyl)benzoyl-N(5)-(2-chloro-1-iminoethyl)-l-ornithine amide (o-Cl-amidine) as second generation protein arginine deiminase (PAD) inhibitors” (J Med Chem, 2011)
